Measured values taken from ChEMBL document CHEMBL4382296, “Synthesis, Profiling, and in Vivo Evaluation of Cyclopeptides Containing N-Methyl Amino Acids as Antiplasmodial Agents” (ACS Med Chem Lett, 2019).
Values after ≈ are worked out from the molar mass of the structure shown. Active and inactive are the calls of the source. The rule behind the calls is not given here. Where a SMILES comes first, the peptide text is derived from it. [ ]: non-standard residue; d: D form. The star is where a group is joined. Trt = c1ccc(C(c2ccccc2)(c2ccccc2)*)cc1; Sar = CNCC(=O)O; tBu = CC(C)(C)*

Assays:
Plasmodium falciparum [1] = test: Antiplasmodial activity against chloroquine-resistant Plasmodium falciparum K1 infected in human erythrocytes assessed as reduction in [3H]hypoxanthine incorporation pretreated for 24 hrs followed by [3H]hypoxanthine addition and measured after 24 hrs by liquid scintillation counting method; format: functional, organism-based
Summary of the method: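 Chloroquine-resistant P. falciparum K1 in erythrocytes incubated with compound for 24 h; growth read as 3H-hypoxanthine incorporation; EC50 reported as mean ± SD of n = 2.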

Plasmodium falciparum [2] = test: Anti-plasmodial activity against chloroquine-sensitive Plasmodium falciparum 3D7 infected in erythrocytes after 72 hrs by SYBR green dye based fluorescence assay; format: functional, organism-based; conditions: 3D7, 72 h
Summary of the method: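 P. falciparum 3D7 (drug-sensitive) grown in erythrocytes; growth read by SYBR Green fluorescence; EC50 reported as mean ± SD of n = 2.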

Plasmodium falciparum [3] = test: Plasmodicidal activity against Plasmodium falciparum 3D7A infected in CFDA-SE-labelled erythrocytes assessed as parasite killing at 10 times EC50 treated for 24 to 48 hrs following media refreshment for every 24 hrs by FACS analysis; format: functional, organism-based
Summary of the method: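 Viability was judged by the ability of drug-treated parasites to make new invasions of prestained human RBCs. New invasions were quantified by double-colorimetric FACS. Drug treatment used two time points to separate rapidly parasiticidal from moderate or slow acting agents.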

[4] = Solubility of the compound in pH 7.4 phosphate buffered saline after 2 hrs by UV-HPLC analysis; format: physicochemical
Summary of the method: (§1)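 Solubility was measured in PBS pH 7.4 and at pH 1.0, in μM, n = 2.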

Plasmodium berghei [5] = test: Antiplasmodial activity against exoerythrocytic-stage of Plasmodium berghei ANKA infected in human HepG2 cells expressing CD81 pretreated with cells for 18 hrs followed by parasite infection and measured after 48 hrs by brightglo-luminescence assay; format: functional, organism-based
[6] = n-Octanol/water partition coefficient, log D of compound at pH 7.4 by UV-HPLC analysis
[7] = Selectivity index, ratio of IC50 for mouse J774 cells to EC50 for chloroquine-resistant Plasmodium falciparum K1 infected in human erythrocytes; format: toxicity, cell-based; conditions: read-out: Ratio IC50/EC50
[8] = Permeability of the compound in pH 7.4 phosphate buffered saline at 20 uM after 20 hrs by PAMPA; format: ADME; conditions: for Papp at 20 h, 20 µM: PAMPA, pH 7.4, read-out: permeability; for permeability: pampa, pH 7.4, 20 h, 20 µM, BLD = below limit of detection
Summary of the method: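 PAMPA giving experimental permeability Pe (×10–6 cm/s), n = 3. The limit of quantitation in the acceptor compartment was 0.02 or 0.03 μM.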

[9] = Selectivity index, ratio of IC50 for human HepG2 cells to EC50 for chloroquine-sensitive Plasmodium falciparum 3D7 infected in erythrocytes; format: toxicity, cell-based; conditions: read-out: Ratio IC50/EC50
Summary of the method: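 Selectivity index is HepG2 cytotoxicity IC50 divided by EC50 against drug-sensitive P. falciparum 3D7. Parasite EC50 came from a SYBR Green growth assay, with values as the mean of n = 2.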

[10] = Solubility of the compound in pH 1 0.1M HCl after 2 hrs by UV-HPLC analysis; format: physicochemical; summary of the method: as §1
[11] = Plasma concentration in Swiss albino mouse at 50 mg/kg, po after 0.5 to 12 hrs by LC-MS/MS analysis; format: ADME, organism-based; conditions: in vivo
Summary of the method: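 Male Swiss Albino mice received a solution formulation of the compound as one oral dose of 50 mg/kg. Blood was sampled at 0.25, 0.5, 1, 2, 4, 6, 8, 12 and 24 h, and plasma levels were measured (LLOQ 5.16 ng/mL). Values are means, n = 3.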

Plasmodium berghei [12] = test: Antiplasmodial activity against Plasmodium berghei NK65 infected in Swiss mouse assessed as reduction in parasitemia at 50 mg/kg, po administered once daily for 3 consecutive days post infection measured on day 5 post infection relative to control; format: functional; set-up: scale not given: the % may be the effect or the level left
Summary of the method: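 Suppressive test in Swiss outbred mice inoculated with P. berghei NK65-infected red blood cells. A single oral dose of 50 mg·kg–1 was given on each of days 2, 3 and 4. Control groups received chloroquine or vehicle. Parasitemia reduction was read on day 5 and followed until day 9.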

Plasmodium berghei [13] = test: Antiplasmodial activity against Plasmodium berghei NK65 infected in Swiss mouse assessed as reduction in parasitemia at 50 mg/kg, po administered once daily for 3 consecutive days post infection measured on day 9 post infection; format: functional, organism-based
Summary of the method: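 Four-day suppressive test: Swiss outbred mice inoculated with P. berghei NK65-infected red blood cells, then given a single oral 50 mg/kg dose on each of days 2, 3 and 4. Chloroquine-treated and vehicle-treated groups served as controls. Parasitemia was measured on day 5 and followed to day 9.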

Row | permeability [8] | Compound | EC50 (Plasmodium falciparum [1]) [nM] | EC50 (Plasmodium falciparum [2]) [nM] | Activity (Plasmodium falciparum [3]) | solubility at 2 h [4] [µM] | EC50 (Plasmodium berghei [5]) [nM] | logD [6] | selectivity ratio [7] | EC90 (Plasmodium falciparum [1]) [nM] | Papp at 20 h, 20 µM [8] [×10⁻⁶ cm/s] | selectivity ratio [9] | solubility at 2 h [10] [µM] | Cp [11] [ng/mL] | Activity (Plasmodium berghei [12]) [%] | Activity (Plasmodium berghei [13])
1 |  | C[C@H]1[C@H](OC(=O)CCC(=O)O)O[C@@H]2O[C@@]3(C)CC[C@H]4[C@H](C)CC[C@@H]1[C@@]24OO3 [ARTESUNATE] | 3 | 5 |  |  |  |  |  |  |  |  |  |  |  | 
2 |  | CN1CC(=O)N[C@@H](CSC(c2ccccc2)(c2ccccc2)c2ccccc2)C(=O)N[C@@H](Cc2ccccc2)C(=O)N[C@@H](COC(C)(C)C)C(=O)N(C)CC(=O)N[C@@H](CSC(c2ccccc2)(c2ccccc2)c2ccccc2)C1=O (cyclo(C(Trt)FS(tBu)[Sar]C(Trt)[Sar])) | 9 | 1.8 | inactive | 0.71 (≈ 0.798 µg/mL) | 335 | 8 | > 11000 | 59 | 0.2 | > 140000 | 5.32 (≈ 5.98 µg/mL) |  |  | 
3 |  | CCc1nc(N)nc(N)c1-c1ccc(Cl)cc1 [PYRIMETHAMINE] |  | 35 | inactive |  |  |  |  |  |  |  |  |  |  | 
4 |  | C[C@@H](OC(C)(C)C)[C@@H]1NC(=O)CN(C)C(=O)[C@H](CSC(c2ccccc2)(c2ccccc2)c2ccccc2)NC(=O)CNC(=O)[C@H](CSC(c2ccccc2)(c2ccccc2)c2ccccc2)NC(=O)CN(C)C1=O (cyclo(C(Trt)GC(Trt)[Sar]T(tBu)[Sar])) | 0.008 | 0.25 |  | 0.38 (≈ 0.398 µg/mL) |  | 6 |  | 1 | 1 | > 1e+06 | 3.46 (≈ 3.62 µg/mL) | > 9 | 71 | Active
5 |  | C[C@@H]1CC[C@H]2[C@@H](C)C(=O)O[C@@H]3O[C@@]4(C)CC[C@@H]1[C@]32OO4 [ARTEMISININ] | 20 |  |  |  |  |  |  |  |  |  |  |  |  | 
6 |  | CCN(CC)CCCC(C)Nc1ccnc2cc(Cl)ccc12 (stereo not given) [CHLOROQUINE] | 470 |  |  |  |  |  |  |  |  |  |  |  |  | 
7 |  | CN1CC(=O)N[C@@H](CSC(c2ccccc2)(c2ccccc2)c2ccccc2)C(=O)N[C@@H](CSC(c2ccccc2)(c2ccccc2)c2ccccc2)C(=O)N(C)CC(=O)N[C@@H](COC(C)(C)C)C1=O (cyclo(C(Trt)C(Trt)[Sar]S(tBu)[Sar])) |  |  |  | 0.12 (≈ 0.117 µg/mL) |  | 7.7 |  |  | 2 |  | 0.21 (≈ 0.205 µg/mL) |  |  | 
8 |  | C[C@@H](OC(C)(C)C)[C@@H]1NC(=O)CN(C)C(=O)[C@H](CSC(c2ccccc2)(c2ccccc2)c2ccccc2)NC(=O)CN(C)C(=O)[C@H](CSC(c2ccccc2)(c2ccccc2)c2ccccc2)NC(=O)CN(C)C1=O (cyclo(C(Trt)[Sar]C(Trt)[Sar]T(tBu)[Sar])) | 0.04 | 1 | inactive | 0.55 (≈ 0.584 µg/mL) | 18 | 3.7 | > 2.5e+06 | 1 | 0.2 | > 250000 | 0.38 (≈ 0.403 µg/mL) |  |  | 
9 | Bld | CN1CC(=O)N[C@@H](CSC(c2ccccc2)(c2ccccc2)c2ccccc2)C(=O)NCC(=O)N[C@@H](CSC(c2ccccc2)(c2ccccc2)c2ccccc2)C(=O)N(C)CC(=O)N[C@@H](CCC(=O)O)C1=O (cyclo(C(Trt)GC(Trt)[Sar]E[Sar])) |  | 210 |  |  |  |  |  |  |  |  |  |  |  | 
10 | Bld | CN1CC(=O)N[C@@H](CSC(c2ccccc2)(c2ccccc2)c2ccccc2)C(=O)NCC(=O)N[C@@H](CSC(c2ccccc2)(c2ccccc2)c2ccccc2)C(=O)NCC(=O)N[C@@H](CCC(=O)O)C1=O (cyclo(C(Trt)GC(Trt)GE[Sar])) |  | 5400 |  |  |  | 3.1 |  |  |  | > 46 |  |  |  | 
11 |  | CN1CC(=O)N[C@@H](CSC(c2ccccc2)(c2ccccc2)c2ccccc2)C(=O)N(C)CC(=O)N[C@@H](CSC(c2ccccc2)(c2ccccc2)c2ccccc2)C(=O)N(C)CC(=O)N[C@@H](COC(C)(C)C)C1=O (cyclo(C(Trt)[Sar]C(Trt)[Sar]S(tBu)[Sar])) | 0.13 | 1.4 |  | 0.18 (≈ 0.189 µg/mL) |  | 6.3 | > 770000 | 4 | 0.3 | > 180000 | 0.74 (≈ 0.775 µg/mL) |  |  | 
12 |  | C[C@@H](OC(C)(C)C)[C@@H]1NC(=O)CNC(=O)[C@H](CSC(c2ccccc2)(c2ccccc2)c2ccccc2)NC(=O)CNC(=O)[C@H](CSC(c2ccccc2)(c2ccccc2)c2ccccc2)NC(=O)CN(C)C1=O (cyclo(C(Trt)GC(Trt)GT(tBu)[Sar])) | 8 | 3.8 |  | 0.94 (≈ 0.971 µg/mL) |  | 5.8 | > 12500 | 39 | 0.6 | > 66000 | 1.17 (≈ 1.21 µg/mL) |  |  | 
13 |  | CN1CC(=O)N[C@@H](CSC(c2ccccc2)(c2ccccc2)c2ccccc2)C(=O)N(C)CC(=O)N[C@@H](CSC(c2ccccc2)(c2ccccc2)c2ccccc2)C(=O)N(C)CC(=O)N[C@@H](CCC(=O)O)C1=O (cyclo(C(Trt)[Sar]C(Trt)[Sar]E[Sar])) | 0.2 | 12 |  | 437 (≈ 451 µg/mL) |  | 3.9 | 500000 | 4 | 0.2 | > 20000 | 28.3 (≈ 29.3 µg/mL) |  | 66 | Active
14 |  | O=C1C(O)=C([C@H]2CC[C@H](c3ccc(Cl)cc3)CC2)C(=O)c2ccccc21 [ATOVAQUONE] |  |  | inactive |  | 2.8 |  |  |  |  |  |  |  |  | 
